Experimental data taken from ChEMBL document CHEMBL1156353, “Synthetic secofriedelane and friedelane derivatives as inhibitors of human lymphocyte proliferation and growth of human cancer cell lines in vitro” (J Nat Prod, 2001).
Active and inactive are the calls of the source. The rule behind the calls is not given here.

Legend:
T-cell [1] = experiment: (§1) Inhibition of PHA-induced human T cell proliferation after 24 hrs by MTT assay; type: functional, cell-based
Summary of the method: (§2)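 Human peripheral blood mononuclear cells (Histopaque-1077 isolation) stimulated with PHA 10 µg/mL as T-mitogen, in RPMI-1640 with 10% heat-inactivated FBS, 2 mM glutamine; compounds from DMSO stocks; colorimetric MTT read-out; cyclosporin A positive control. IC50 as means ± SEM from 3-6 independent experiments in duplicate.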

[2] = as §1; type: functional, cell-based; summary of the method: as §2
UACC-62 = experiment: Cytotoxicity against human UACC62 cells by SRB assay; type: functional
Summary of the method: (§3)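 Lines from NCI, kept adherent in RPMI-1640 with 5% heat-inactivated FBS, 2 mM glutamine, 50 µg/mL gentamicin, 37 °C, 5% CO2; plated at densities ensuring exponential growth. Growth measured by NCI screening protocol with sulforhodamine B staining; GI50 per NCI method, means ± SEM from 3-6 independent experiments in duplicate. Compounds from DMSO stocks.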

SF-268 = experiment: Cytotoxicity against human SF268 cells by SRB assay; type: functional; summary of the method: as §3
[3] = Cytotoxicity against human T cells assessed as cell viability at IC50 after 24 hrs by MTT assay; type: cell-based; settings: read-out: Activity
Summary of the method: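 Peripheral blood mononuclear cells from healthy volunteers (Histopaque-1077), (2-3) × 10⁶ cells/mL in RPMI-1640 with 10% heat-inactivated FBS, 2 mM glutamine, gentamicin, exposed 24 h to compound; MTT (1 mg/mL) 4 h, formazan dissolved in SDS/DMF pH 4.7 overnight at 37 °C, OD 550 nm. Viability as % of unexposed cells; below 70% counted as toxic.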

NCI-H460 = experiment: Cytotoxicity against human NCI-H460 cells by SRB assay; type: functional; summary of the method: as §3
MCF7 = experiment: Cytotoxicity against human MCF7 cells by SRB assay; type: functional; summary of the method: as §3
TK-10 = experiment: Cytotoxicity against human TK10 cells by SRB assay; type: functional; summary of the method: as §3
T-cell [4] = experiment: Inhibition of PHA-induced human T cell proliferation at 100 uM after 24 hrs by MTT assay; type: functional, cell-based

| Structure (SMILES) | Activity (T-cell [1]) | IC50 [2] | GI50 (UACC-62) | GI50 (SF-268) | viability at 24 h [3] | GI50 (NCI-H460) | GI50 (MCF7) | GI50 (TK-10) | Activity (T-cell [4]) |
| --- | --- | --- | --- | --- | --- | --- | --- | --- | --- |
| C[C@H]1[C@@H](O)[C@H](O)C[C@@H]2[C@]1(C)CC[C@H]1[C@@]2(C)CC[C@@]2(C)[C@@H]3CC(C)(C)CC[C@]3(C)CC[C@]12C [PACHYSANDIOL A] | Dose-dependent effect | 79.1 µM | 83.3 µM | 15.5 µM | 113% | 79.4 µM | 66.4 µM | 95.7 µM | – |
| C[C@H]1[C@H](O)CC[C@@H]2[C@]1(C)CC[C@H]1[C@@]2(C)CC[C@@]2(C)[C@@H]3CC(C)(C)CC[C@]3(C)CC[C@]12C | – | – | > 100 µM | > 100 µM | – | > 100 µM | > 100 µM | > 100 µM | inactive |
| COc1cccc2c1C(=O)c1c(O)c3c(c(O)c1C2=O)C[C@@](O)(C(=O)CO)C[C@@H]3O[C@H]1C[C@H](N)[C@H](O)[C@H](C)O1 [DOXORUBICIN] | – | – | 0.094 µM | 0.093 µM | – | 0.0081 µM | 0.055 µM | 0.57 µM | – |
| C[C@H]1C(=O)CC[C@@H]2[C@]1(C)CC[C@H]1[C@@]2(C)CC[C@@]2(C)[C@@H]3CC(C)(C)CC[C@]3(C)CC[C@]12C [FRIEDELINE] | – | – | > 100 µM | > 100 µM | – | > 100 µM | > 100 µM | > 100 µM | inactive |
| C[C@H]1[C@H](O)C(=O)C[C@@H]2[C@]1(C)CC[C@H]1[C@@]2(C)CC[C@@]2(C)[C@@H]3CC(C)(C)CC[C@]3(C)CC[C@]12C | – | – | > 100 µM | > 100 µM | – | > 100 µM | > 100 µM | > 100 µM | inactive |
| C[C@H]1[C@@H](O)CC[C@@H]2[C@]1(C)CC[C@H]1[C@@]2(C)CC[C@@]2(C)[C@@H]3CC(C)(C)CC[C@]3(C)CC[C@]12C [EPIFRIEDELINOL] | – | – | > 100 µM | > 100 µM | – | > 100 µM | > 100 µM | > 100 µM | inactive |
| C[C@@H](C(=O)O)[C@@]1(C)CC[C@H]2[C@@](C)(CC[C@@]3(C)[C@@H]4CC(C)(C)CC[C@]4(C)CC[C@]23C)[C@@H]1CC=O | Dose-dependent effect | 10.7 µM | 9.9 µM | 17.2 µM | 89% | 5.4 µM | 7 µM | 10.1 µM | – |
| COC(=O)[C@H](C)[C@@]1(C)CC[C@H]2[C@@](C)(CC[C@@]3(C)[C@@H]4CC(C)(C)CC[C@]4(C)CC[C@]23C)[C@@H]1CC=O | – | – | > 100 µM | > 100 µM | – | > 100 µM | > 100 µM | > 100 µM | inactive |
| C[C@H]1C(=O)C=C[C@@H]2[C@]1(C)CC[C@H]1[C@@]2(C)CC[C@@]2(C)[C@@H]3CC(C)(C)CC[C@]3(C)CC[C@]12C | – | – | > 100 µM | > 100 µM | – | > 100 µM | > 100 µM | > 100 µM | inactive |
| CC1=C(O)C(=O)C[C@H]2[C@]3(C)CC[C@@]4(C)[C@@H]5CC(C)(C)CC[C@]5(C)CC[C@]4(C)[C@H]3CC[C@]12C | – | – | > 100 µM | > 100 µM | – | > 100 µM | > 100 µM | > 100 µM | inactive |
| CC(=O)O[C@@H]1CC[C@@H]2[C@](C)(CC[C@H]3[C@@]2(C)CC[C@@]2(C)[C@@H]4CC(C)(C)CC[C@]4(C)CC[C@]32C)[C@H]1C | – | – | – | – | – | – | – | – | inactive |
| C[C@H]1C(=O)[C@H](O)C[C@@H]2[C@]1(C)CC[C@H]1[C@@]2(C)CC[C@@]2(C)[C@@H]3CC(C)(C)CC[C@]3(C)CC[C@]12C | Dose-dependent effect | 82.3 µM | 86 µM | 95.8 µM | 92.7% | 67.8 µM | 59.5 µM | 90.5 µM | – |
